Experimental findings from ChEMBL document CHEMBL4118021, “Studies of TAK1-centered polypharmacology with novel covalent TAK1 inhibitors” (Bioorg Med Chem, 2017) are described below.

The target in assay [1] is BLOC-2 complex member HPS6 (Homo sapiens) (UniProt Q86YV9). In words: Binding affinity to HPS6 in human NCI-H358 cells at 1 uM by mass spectrometry based pull down assay. It counts as cell-based.
Assay [2] addresses Protein NipSnap homolog 1 (Homo sapiens) (UniProt Q9BPW8). In words: Binding affinity to NIPSNAP1 in human NCI-H358 cells at 1 uM by mass spectrometry based pull down assay. It counts as cell-based.
In the next assay the test system is NCI-H23. Briefly: Binding affinity to NDUFS3 in human NCI-H23 cells at 1 uM by mass spectrometry based pull down assay. It counts as cell-based.
The target of assay [3] is Nuclear pore complex protein Nup155 (Homo sapiens) (UniProt O75694). In words: Binding affinity to NUP155 in human NCI-H23 cells at 1 uM by mass spectrometry based pull down assay. It counts as cell-based.
Assay [4] addresses Monofunctional C1-tetrahydrofolate synthase, mitochondrial (Homo sapiens) (UniProt Q6UB35). In words: Binding affinity to MTHFD1L in human NCI-H358 cells at 1 uM by mass spectrometry based pull down assay. It counts as cell-based.
Assay [5] deals with Epithelial splicing regulatory protein 1 (Homo sapiens) (UniProt Q6NXG1). Briefly: Binding affinity to ESRP1 in human NCI-H358 cells at 1 uM by mass spectrometry based pull down assay. It counts as cell-based.
Assay [6] concerns the target Glyoxalase domain-containing protein 4 (Homo sapiens) (UniProt Q9HC38). In words: Binding affinity to GLOD4 in human NCI-H23 cells at 1 uM by mass spectrometry based pull down assay. It counts as cell-based.
Assay [7] concerns the target Peroxiredoxin-4 (Homo sapiens) (UniProt Q13162). In words: Binding affinity to PRDX4 in human NCI-H358 cells at 1 uM by mass spectrometry based pull down assay. It counts as cell-based.
Assay [8] addresses Arginine--tRNA ligase, cytoplasmic (Homo sapiens) (UniProt P54136). Briefly: Binding affinity to RARS in human NCI-H358 cells at 1 uM by mass spectrometry based pull down assay. It counts as cell-based.
The target in assay [9] is Actin-related protein 2 (Homo sapiens) (UniProt P61160). Briefly: Binding affinity to ACTR2 in human NCI-H358 cells at 1 uM by mass spectrometry based pull down assay. It counts as cell-based. The procedure, abridged: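 NCI-H23 or NCI-H358 cells were grown and lysed. Lysates were incubated overnight at 4 °C with 1 μM biotinylated covalent probe or DMSO, then pulled down on streptavidin beads. Proteins were run on polyacrylamide gels and stained with Coomassie. Bands were excised, digested and identified by mass spectrometry.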

For assay [10], the target named is Protein transport protein Sec23A (Homo sapiens) (UniProt Q15436). In words: Binding affinity to SEC23A in human NCI-H358 cells at 1 uM by mass spectrometry based pull down assay. It counts as cell-based.
Sequence of Protein transport protein Sec23A (Homo sapiens) (Q15436 whole entry): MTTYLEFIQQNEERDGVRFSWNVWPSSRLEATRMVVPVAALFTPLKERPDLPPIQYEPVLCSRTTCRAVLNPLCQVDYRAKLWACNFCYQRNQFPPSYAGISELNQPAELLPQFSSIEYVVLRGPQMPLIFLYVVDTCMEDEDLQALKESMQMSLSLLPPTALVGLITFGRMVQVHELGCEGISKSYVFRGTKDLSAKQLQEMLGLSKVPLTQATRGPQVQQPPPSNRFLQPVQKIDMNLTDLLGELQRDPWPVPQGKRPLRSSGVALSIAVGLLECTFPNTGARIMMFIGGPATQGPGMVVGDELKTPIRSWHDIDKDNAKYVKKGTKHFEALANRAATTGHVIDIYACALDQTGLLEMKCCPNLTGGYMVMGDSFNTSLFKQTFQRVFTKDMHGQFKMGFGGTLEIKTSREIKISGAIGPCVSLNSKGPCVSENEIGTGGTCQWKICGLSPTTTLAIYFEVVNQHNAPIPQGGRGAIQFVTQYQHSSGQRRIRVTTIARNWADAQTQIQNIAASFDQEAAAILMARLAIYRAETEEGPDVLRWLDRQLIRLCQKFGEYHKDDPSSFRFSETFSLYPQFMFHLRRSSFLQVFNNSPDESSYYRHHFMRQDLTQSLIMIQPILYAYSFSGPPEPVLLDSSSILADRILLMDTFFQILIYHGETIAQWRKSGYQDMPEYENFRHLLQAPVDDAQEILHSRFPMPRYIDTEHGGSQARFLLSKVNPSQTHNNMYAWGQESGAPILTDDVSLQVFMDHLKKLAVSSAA
Assay [11] concerns the target Cyclin-dependent kinase 5 (Homo sapiens) (UniProt Q00535). In words: Binding affinity to CDK5 in human NCI-H23 cells at 1 uM by mass spectrometry based pull down assay. It counts as cell-based.
Assay [12] concerns the target Ribonucleoside-diphosphate reductase large subunit (Homo sapiens) (UniProt P23921). Briefly: Binding affinity to RRM1 in human NCI-H23 cells at 1 uM by mass spectrometry based pull down assay. It counts as cell-based.
Assay [13] addresses Transmembrane emp24 domain-containing protein 10 (Homo sapiens) (UniProt P49755). In words: Binding affinity to TMED10 in human NCI-H358 cells at 1 uM by mass spectrometry based pull down assay. It counts as cell-based.
For assay [14], the target named is Acidic leucine-rich nuclear phosphoprotein 32 family member B (Homo sapiens) (UniProt Q92688). Briefly: Binding affinity to ANP32B in human NCI-H358 cells at 1 uM by mass spectrometry based pull down assay. It counts as cell-based.
Sequence of Acidic leucine-rich nuclear phosphoprotein 32 family member B (Homo sapiens) (Q92688 whole entry, the tested form may be a part): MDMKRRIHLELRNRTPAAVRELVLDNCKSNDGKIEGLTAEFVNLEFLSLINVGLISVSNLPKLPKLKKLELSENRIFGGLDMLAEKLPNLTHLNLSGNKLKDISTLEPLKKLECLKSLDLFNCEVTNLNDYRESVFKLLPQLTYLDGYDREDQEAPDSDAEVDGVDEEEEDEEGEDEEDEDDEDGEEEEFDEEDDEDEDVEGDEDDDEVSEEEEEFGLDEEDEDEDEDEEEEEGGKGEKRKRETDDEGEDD
Assay [15] has as its target Vascular endothelial growth factor receptor 2 (Homo sapiens) (UniProt P35968). Briefly: Inhibition of human VEGFR2 (787 to 1253 residues) expressed in mammalian expression system assessed as enzyme activity at 10 uM by KINOMEScan assay relative to control. More on the design: scale not given: the % may be the effect or the level left. The procedure, abridged: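 In vitro ATP-site competition binding assay across a panel of 456 kinases, with compound tested at 1 and 10 μM.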

For assay [16], the target named is Serine/threonine-protein kinase TAO2 (Homo sapiens) (UniProt Q9UL54). Briefly: Inhibition of TAO2 in human SKCO1 cells at 1 uM after 4 hrs using biotin labeled DVKAGNILLSEPGLVK probe by mass-spectrometric analysis relative to control. It counts as cell-based.
Assay [17] addresses Ribosomal protein S6 kinase alpha-3 (Homo sapiens) (UniProt P51812). In words: Inhibition of RSK2 domain2 in human SKCO1 cells at 1 uM after 4 hrs using biotin labeled DLKPSNILYVDESGNPESIR probe by mass-spectrometric analysis relative to control. It counts as cell-based.
The target of assay [18] is T1, Mitogen-activated protein kinase kinase kinase 7 (Homo sapiens) (UniProt O43318).
T1 sequence (whole entry): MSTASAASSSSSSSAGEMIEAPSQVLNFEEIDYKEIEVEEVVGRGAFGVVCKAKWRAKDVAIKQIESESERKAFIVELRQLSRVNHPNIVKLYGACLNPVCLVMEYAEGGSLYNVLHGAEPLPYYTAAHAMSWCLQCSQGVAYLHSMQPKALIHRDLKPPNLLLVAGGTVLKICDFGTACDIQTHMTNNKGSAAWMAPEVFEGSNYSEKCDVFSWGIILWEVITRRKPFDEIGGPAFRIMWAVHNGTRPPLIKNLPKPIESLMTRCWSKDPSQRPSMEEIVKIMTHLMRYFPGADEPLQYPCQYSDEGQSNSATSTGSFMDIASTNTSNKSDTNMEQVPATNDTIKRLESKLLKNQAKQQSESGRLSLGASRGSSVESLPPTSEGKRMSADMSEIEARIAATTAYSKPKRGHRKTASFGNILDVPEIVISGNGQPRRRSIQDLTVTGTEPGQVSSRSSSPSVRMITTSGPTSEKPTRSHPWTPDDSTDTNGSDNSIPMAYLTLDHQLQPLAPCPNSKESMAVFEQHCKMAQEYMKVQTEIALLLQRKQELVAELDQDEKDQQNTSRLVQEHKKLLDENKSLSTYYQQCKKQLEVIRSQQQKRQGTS
Briefly: Inhibition of TAK1 in RA patient-derived synovial fibroblasts assessed as inhibition of IL-1alpha-induced cytokine secretion at 3 uM preincubated for 3 hrs followed by IL-1alpha stimulation measured after 18 hrs by sandwich immunoassay. The procedure, abridged:
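Primary RA synovial fibroblasts (donor RA2159) seeded 1000 cells/well and grown ~24 h at 37 °C, 5% CO2. Starved overnight in basal medium, then ~4 h in basal medium with 0.1% BSA. Two adjacent wells pooled per replicate, in biological duplicate. Supernatants diluted 1:3 and run on Luminex 27-plex/21-plex sandwich immunoassays for 48 analytes, with spiked-ligand and mock-supernatant background controls.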

Calls of active or inactive are those of the source. No cut-off for these calls is given here.

Sequence of Monofunctional C1-tetrahydrofolate synthase, mitochondrial (Homo sapiens) (Q6UB35 whole entry): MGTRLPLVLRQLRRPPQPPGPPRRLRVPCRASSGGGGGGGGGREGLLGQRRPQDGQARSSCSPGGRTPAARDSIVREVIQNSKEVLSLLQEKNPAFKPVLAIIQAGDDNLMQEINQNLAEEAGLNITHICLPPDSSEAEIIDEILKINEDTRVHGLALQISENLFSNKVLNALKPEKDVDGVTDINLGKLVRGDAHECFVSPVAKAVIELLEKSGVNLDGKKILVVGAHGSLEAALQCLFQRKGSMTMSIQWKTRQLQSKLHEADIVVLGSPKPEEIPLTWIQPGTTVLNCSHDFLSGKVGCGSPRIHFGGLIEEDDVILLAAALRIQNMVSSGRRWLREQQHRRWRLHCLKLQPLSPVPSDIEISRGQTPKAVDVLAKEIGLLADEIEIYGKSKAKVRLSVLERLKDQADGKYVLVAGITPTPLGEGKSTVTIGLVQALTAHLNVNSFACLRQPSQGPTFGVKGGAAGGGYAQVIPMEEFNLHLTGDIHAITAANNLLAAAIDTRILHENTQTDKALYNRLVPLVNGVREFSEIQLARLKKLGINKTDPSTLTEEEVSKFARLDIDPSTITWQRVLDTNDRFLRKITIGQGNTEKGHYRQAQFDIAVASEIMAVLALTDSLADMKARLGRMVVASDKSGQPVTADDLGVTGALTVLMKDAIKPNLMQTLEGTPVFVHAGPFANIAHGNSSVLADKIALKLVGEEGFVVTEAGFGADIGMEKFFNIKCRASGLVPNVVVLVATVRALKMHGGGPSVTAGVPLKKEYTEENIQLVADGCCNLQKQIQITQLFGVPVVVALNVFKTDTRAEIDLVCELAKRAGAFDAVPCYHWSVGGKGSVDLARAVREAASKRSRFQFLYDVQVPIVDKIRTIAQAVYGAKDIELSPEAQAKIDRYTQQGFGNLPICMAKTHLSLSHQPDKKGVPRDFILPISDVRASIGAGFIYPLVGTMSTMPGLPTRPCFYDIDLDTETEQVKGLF
Sequence of Transmembrane emp24 domain-containing protein 10 (Homo sapiens) (P49755 whole entry, the tested form may be a part): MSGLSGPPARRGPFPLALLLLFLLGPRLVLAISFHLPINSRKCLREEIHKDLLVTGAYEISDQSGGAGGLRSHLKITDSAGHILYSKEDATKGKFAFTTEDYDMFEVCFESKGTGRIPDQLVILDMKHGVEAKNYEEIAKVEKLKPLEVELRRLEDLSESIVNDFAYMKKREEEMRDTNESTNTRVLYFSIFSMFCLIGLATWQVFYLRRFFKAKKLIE
Sequence of Vascular endothelial growth factor receptor 2 (Homo sapiens) (P35968 whole entry, the tested form may be a part): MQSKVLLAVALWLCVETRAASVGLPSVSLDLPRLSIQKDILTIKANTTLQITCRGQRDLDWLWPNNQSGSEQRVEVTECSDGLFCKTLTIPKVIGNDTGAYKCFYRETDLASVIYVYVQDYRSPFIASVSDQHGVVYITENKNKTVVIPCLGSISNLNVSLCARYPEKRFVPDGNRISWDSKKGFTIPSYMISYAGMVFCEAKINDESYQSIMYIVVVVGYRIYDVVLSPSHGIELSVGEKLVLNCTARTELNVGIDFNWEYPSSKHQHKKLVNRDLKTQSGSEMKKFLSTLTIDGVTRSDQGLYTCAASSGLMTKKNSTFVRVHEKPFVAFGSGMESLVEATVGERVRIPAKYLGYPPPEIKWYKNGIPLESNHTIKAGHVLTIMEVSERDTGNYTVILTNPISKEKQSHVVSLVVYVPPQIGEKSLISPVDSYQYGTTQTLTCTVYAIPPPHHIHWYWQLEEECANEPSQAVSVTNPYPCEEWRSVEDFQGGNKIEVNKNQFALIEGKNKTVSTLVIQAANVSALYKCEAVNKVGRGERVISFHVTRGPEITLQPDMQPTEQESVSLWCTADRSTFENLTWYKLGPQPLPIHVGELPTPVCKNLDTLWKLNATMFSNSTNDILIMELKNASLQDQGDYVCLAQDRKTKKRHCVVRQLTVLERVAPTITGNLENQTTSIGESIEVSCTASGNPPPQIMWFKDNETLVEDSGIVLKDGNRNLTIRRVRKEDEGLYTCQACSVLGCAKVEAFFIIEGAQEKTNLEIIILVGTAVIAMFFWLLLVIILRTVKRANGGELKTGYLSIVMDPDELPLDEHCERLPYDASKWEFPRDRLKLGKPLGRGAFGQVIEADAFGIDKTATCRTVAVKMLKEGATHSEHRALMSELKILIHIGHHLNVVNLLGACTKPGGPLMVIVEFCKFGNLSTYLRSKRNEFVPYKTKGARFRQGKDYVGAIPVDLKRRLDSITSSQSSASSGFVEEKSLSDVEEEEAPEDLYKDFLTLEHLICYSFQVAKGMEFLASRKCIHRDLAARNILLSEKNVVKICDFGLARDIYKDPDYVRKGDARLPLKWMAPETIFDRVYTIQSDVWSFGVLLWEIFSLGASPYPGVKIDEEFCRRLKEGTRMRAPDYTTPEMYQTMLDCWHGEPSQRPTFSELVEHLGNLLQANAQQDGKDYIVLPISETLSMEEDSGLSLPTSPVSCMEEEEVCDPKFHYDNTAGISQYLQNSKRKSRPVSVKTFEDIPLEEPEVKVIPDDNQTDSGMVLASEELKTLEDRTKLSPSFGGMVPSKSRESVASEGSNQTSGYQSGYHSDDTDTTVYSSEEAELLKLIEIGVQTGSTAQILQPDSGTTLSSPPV
Sequence of Arginine--tRNA ligase, cytoplasmic (Homo sapiens) (P54136 whole entry): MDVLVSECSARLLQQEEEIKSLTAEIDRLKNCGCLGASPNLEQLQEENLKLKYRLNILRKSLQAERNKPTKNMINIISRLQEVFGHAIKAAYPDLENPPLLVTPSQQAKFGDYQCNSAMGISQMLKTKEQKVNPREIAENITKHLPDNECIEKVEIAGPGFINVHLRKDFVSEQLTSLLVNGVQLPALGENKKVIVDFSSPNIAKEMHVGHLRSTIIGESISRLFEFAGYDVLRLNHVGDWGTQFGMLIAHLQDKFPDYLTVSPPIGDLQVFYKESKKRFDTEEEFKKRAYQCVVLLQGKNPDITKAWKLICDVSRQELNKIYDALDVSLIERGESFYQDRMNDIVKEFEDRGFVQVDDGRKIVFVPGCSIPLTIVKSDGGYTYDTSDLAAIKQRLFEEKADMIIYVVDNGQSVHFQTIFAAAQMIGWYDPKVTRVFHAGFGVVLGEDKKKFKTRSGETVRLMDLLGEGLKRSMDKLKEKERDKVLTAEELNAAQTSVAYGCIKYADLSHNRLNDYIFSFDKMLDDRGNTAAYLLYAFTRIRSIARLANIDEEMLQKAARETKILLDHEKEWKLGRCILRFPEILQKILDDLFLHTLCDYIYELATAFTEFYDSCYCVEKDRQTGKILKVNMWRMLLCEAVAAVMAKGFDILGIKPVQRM
Sequence of Glyoxalase domain-containing protein 4 (Homo sapiens) (Q9HC38 whole entry, the tested form may be a part): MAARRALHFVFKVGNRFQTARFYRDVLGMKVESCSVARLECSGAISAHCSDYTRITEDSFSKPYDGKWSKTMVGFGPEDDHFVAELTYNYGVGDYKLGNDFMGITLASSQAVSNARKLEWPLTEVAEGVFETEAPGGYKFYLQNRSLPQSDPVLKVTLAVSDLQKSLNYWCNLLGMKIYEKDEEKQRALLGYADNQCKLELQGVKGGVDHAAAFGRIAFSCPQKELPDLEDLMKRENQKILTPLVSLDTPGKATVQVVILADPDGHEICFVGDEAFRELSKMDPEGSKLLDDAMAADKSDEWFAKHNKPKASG
Sequence of Protein NipSnap homolog 1 (Homo sapiens) (Q9BPW8 whole entry): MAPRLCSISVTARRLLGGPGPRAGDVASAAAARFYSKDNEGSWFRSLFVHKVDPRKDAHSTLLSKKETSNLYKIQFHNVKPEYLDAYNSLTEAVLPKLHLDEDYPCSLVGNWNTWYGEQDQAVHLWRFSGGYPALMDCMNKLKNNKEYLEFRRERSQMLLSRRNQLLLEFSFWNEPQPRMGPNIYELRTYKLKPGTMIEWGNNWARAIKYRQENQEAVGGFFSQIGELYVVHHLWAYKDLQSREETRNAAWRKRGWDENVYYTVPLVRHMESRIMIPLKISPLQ

Take `C=CC(=O)Nc1ccccc1Nc1nc(Nc2ccc(N3CCN(CCOCCOCCOCCNC(=O)CCCC[C@@H]4SC[C@@H]5NC(=O)N[C@@H]54)CC3)cc2)ncc1Cl`: the outcome (in assay [1]; in assay [2]; with NCI-H23; in [3]; in [4]; in [5]) was Active. The result in assay [6], in assay [7], in assay [8], in assay [9], in assay [10] and in assay [11] was Active. For the same compound, the result in assay [12], in assay [13] and in assay [14] was Active.

Consider `COc1cc(O)c2c(c1)/C=C/C[C@H](O)[C@H](O)C(=O)/C=C\C[C@H](C)OC2=O`, for which the Activity in assay [15] is 5.2%. For the same compound, in [16], the inhibition is -2.5%.

In the case of `C=CC(=O)Nc1ccccc1Oc1nc(Nc2cnn(CCOC)c2)ncc1Cl`, in [17], the inhibition was -9.3%. Further, the inhibition entry in assay [18] is “Active”.
